Measured values from different studies.
Effect on: cell growth or viability

Cc1cc(C)cc(COc2cc3c(cc2OCc2cc(C)cc(C)c2)[C@H]2C[C@](O)(Cc4cn(CCOCCOCCOCC(=O)N[C@H](C(=O)N5C[C@H](O)C[C@H]5C(=O)NCc5ccc(-c6scnc6C)cc5)C(C)(C)C)nn4)C[C@H](C)N2CC3)c1 — IC50 (ASPC1; MTT): 730 nM
COc1ccc(-c2ccc(-c3ccc(C(=N)N)nc3)s2)cc1 — GI50 (SNB-19; SRB): 1720 nM
Cc1cc(C)cc(COc2cc3c(cc2OCc2cc(C)cc(C)c2)[C@H]2C[C@](O)(Cc4cn(Cc5cccnc5)nn4)C[C@H](C)N2CC3)c1 — IC50 (ASPC1; MTT): 674 nM
C=CC(=O)N1CCC[C@@H](n2nc(-c3ccc(Oc4ccccc4)cc3)c3c(N)ncnc32)C1 — GI50 (KU812; 48 h): 3080 nM
CC(C)=CCC[C@](C)(O)[C@H]1CC[C@]2(C)[C@@H]1[C@H](O)C[C@@H]1[C@@]3(C)CC[C@H](O[C@@H]4O[C@H](CO)[C@@H](O)[C@H](O)[C@H]4O[C@@H]4O[C@H](CO)[C@@H](O)[C@H](O)[C@H]4O)C(C)(C)[C@@H]3CC[C@]12C — IC80 (NCI-H358; MTT; 72 h): > 100000 nM
COc1cc(Nc2nccc(-c3cnn4nc(OC)ccc34)n2)cc(C(F)(F)F)c1 — IC50 (RERF-LC-MS; ATP luminescence): 590 nM
COC(C)(C)CCC[C@](C)(O)[C@H]1CC[C@]2(C)[C@@H]1[C@H](O)C[C@@H]1[C@@]3(C)CC[C@H](O)C(C)(C)[C@@H]3CC[C@]12C — IC80 (NCI-H358; MTT; 72 h): 81700 nM
CCCCCCCCCCCCCCCCOP(=O)([O-])OCC[N+](C)(C)C — inhibition (HaCaT; MTS; 20 µM; 24 h): 45.5%
Cc1cc(C)cc(COc2cc3c(cc2OCc2cc(C)cc(C)c2)[C@H]2C[C@](O)(Cc4cn(CCOCCOCCOCCNC(=O)[C@@H](CC(C)C)NC(=O)[C@@H](O)[C@H](N)Cc5ccccc5)nn4)C[C@H](C)N2CC3)c1 — IC50 (ASPC1; MTT): 630 nM
C[C@@H](Oc1cc(-c2cnn(C3CCNCC3)c2)cnc1N)c1c(Cl)ccc(F)c1Cl — inhibition (KARPAS-299; MTT; 1 µg/mL; 72 h): 85.2%
Cc1cn(CC(c2cn(C)c3ccccc23)c2cn(C)c3ccccc23)nn1 — inhibition (HaCaT; MTS; 20 µM; 24 h): 9.6%
Cc1cc(C)cc(COc2cc3c(cc2OCc2cc(C)cc(C)c2)[C@H]2C[C@](O)(Cc4cn(Cc5ccc(Cl)c(Cl)c5)nn4)C[C@H](C)N2CC3)c1 — IC50 (ASPC1; MTT): 606 nM
CCCCc1nc(Cl)c(CO)n1Cc1ccc(-c2ccccc2-c2nn[nH]n2)cc1 — EC50 (WI-38; MTT; 72 h): 9000 nM
Cc1cc(C)cc(COc2cc3c(cc2OCc2cc(C)cc(C)c2)[C@H]2C[C@](O)(Cc4cn(-c5ccccc5)nn4)C[C@H](C)N2CC3)c1 — IC50 (ASPC1; MTT): 593 nM
CC(C)C[C@H](NC(=O)[C@H](Cc1ccccc1)NC(=O)c1cnccn1)B(O)O — IC50 (KARPAS-299; ATP luminescence): 5.2 nM
COC(=O)c1c(C)ncn1CC(c1c[nH]c2ccc(C)cc12)c1c[nH]c2ccc(C)cc12 — inhibition (HaCaT; MTS; 20 µM; 24 h): 12.2%
Cc1cc(C)cc(COc2cc3c(cc2OCc2cc(C)cc(C)c2)[C@H]2C[C@](O)(Cc4cn(CC56CC7CC(CC(C7)C5)C6)nn4)C[C@H](C)N2CC3)c1 — IC50 (ASPC1; MTT): 516 nM
Cc1cc(Nc2ncc(Cl)c(Nc3ccccc3S(=O)(=O)C(C)C)n2)c(OC(C)C)cc1C1CCNCC1 — inhibition (KARPAS-299; MTT; 0.06173 µg/mL; 72 h): 62.4%
Cc1cc(C)cc(COc2cc3c(cc2OCc2cc(C)cc(C)c2)C2CC(O)(Cc4cn(CCOCCOCCOCCNC(=O)CNc5cccc6c5C(=O)N(C5CCC(=O)NC5=O)C6=O)nn4)CC(C)N2CC3)c1 (stereo not drawn) — IC50 (ASPC1; MTT): 3210 nM
CCOC(=O)c1cn(CC(c2cn(C)c3ccc(C)cc23)c2cn(C)c3ccc(C)cc23)c(C)c1C(=O)OC — inhibition (HaCaT; MTS; 20 µM; 24 h): 9.5%
Cc1cc(C)cc(COc2cc3c(cc2OCc2cc(C)cc(C)c2)C2CC(O)(Cc4cn(CCOCCOCCOCCOc5ccc6c(c5)C(=O)N(C5CCC(=O)NC5=O)C6=O)nn4)CC(C)N2CC3)c1 (stereo not drawn) — IC50 (ASPC1; MTT): 1120 nM
COc1cc(-c2ccc(-c3ccc(C(=N)N)nc3)s2)cc(OC)c1OC — GI50 (CAKI-1): 1590 nM
CCOC(=O)c1c(C)ncn1CC(c1cn(C)c2ccc([N+](=O)[O-])cc12)c1cn(C)c2ccc([N+](=O)[O-])cc12 — inhibition (HaCaT; MTS; 20 µM; 24 h): 3.7%
Cc1c(-c2cccc(C(F)(F)F)c2)sc2[nH]c(=O)n([C@H](C)c3cccc4ccccc34)c(=O)c12 — inhibition (HCC827; 10 µM): > 80%
